In ChEMBL document CHEMBL1150325, “Synthesis of methyl 5-S-alkyl-5-thio-D-arabinofuranosides and evaluation of their antimycobacterial activity” (2008):
≈ marks a conversion by molar mass, not a printed value. Calls of active or inactive are those of the source. No cut-off for these calls is given here.

Tests used:
[1] = tested on: Mycolicibacterium smegmatis; assay: Antibacterial activity against Mycobacterium smegmatis ATCC 14468 assessed as inhibition zone diameter at 20 mg/mL after 24 hrs by Kirby-Bauer disk diffusion assay; format: functional; settings: for zone of inhibition at 20000 µg/mL: ATCC 14468, 24 h, read-out: IZ
In short: (§1)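 Disk diffusion adapted from NCCLS. M. smegmatis was pre-grown about 24 h in 7H9 with 0.2% glycerol and ADC at 37.5 °C and 160 rpm, to OD₆₀₀ 0.27. It was swabbed onto Lennox or 7H10 agar with 0.5% glycerol and OADC. DMSO solutions (20 or 10 mg/mL) or control went onto 6 mm paper disks. Plates were incubated at 37 °C for 24 h, rechecked at day 6, and zone diameters measured in mm by ruler.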

Bacillus subtilis = assay: Antibacterial activity against Bacillus subtilis ATCC 6633 after 36 hrs visualized by MTT staining by broth macrodilution assay; format: functional; settings: ATCC 6633, 36 h
In short: (§2)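 Broth macrodilution adapted from NCCLS. E. coli and B. subtilis grown in Mueller-Hinton broth; M. smegmatis in Middlebrook 7H9 with 0.2% glycerol and ADC enrichment. Inocula were set to a 0.5 McFarland standard, giving a final density of 5.0 · 10⁵ cfu/mL. Incubated at 37 °C for 36 h and the MIC recorded.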

Escherichia coli = assay: Antibacterial activity against Escherichia coli ATCC 23722 after 36 hrs visualized by MTT staining by broth macrodilution assay; format: functional; settings: ATCC 23722, 36 h; in short: as §2
[2] = target: Diacylglycerol acyltransferase/mycolyltransferase Ag85C (Mycobacterium tuberculosis) (UniProt P9WQN9); assay: Inhibition of mycolyltransferase activity of Mycobacterium tuberculosis antigen 85C by UV-visible absorption spectroscopy
In short: (§3)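 Purified ag85C (M. tuberculosis) in 10 mM Tris–HCl pH 7.5, 2 mM EDTA, 1 mM DTT, added to start the reaction. The mix holds sodium phosphate buffer, β-glucosidase, dextrose and the glucose-based p-nitrophenyl substrate analogue (stock 0.1–2.5 mM, in 10% v/v DMSO); test compound is added in DMSO. The coupled release of p-nitrophenolate is read at 405 nm every 20 s for 1 h, and activity is compared by the slopes.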

[3] = tested on: Mycolicibacterium smegmatis; assay: Antibacterial activity against Mycobacterium smegmatis ATCC 14468 assessed as inhibition zone diameter at 10 mg/mL after 24 hrs by Kirby-Bauer disk diffusion assay; format: functional; settings: for zone of inhibition at 10000 µg/mL: ATCC 14468, 24 h, read-out: IZ; in short: as §1
[4] = tested on: Mycolicibacterium smegmatis; assay: Antibacterial activity against Mycobacterium smegmatis ATCC 14468 after 36 hrs visualized by MTT staining by broth macrodilution assay; format: functional; settings: ATCC 14468, 36 h; in short: as §2
[5] = target: Diacylglycerol acyltransferase/mycolyltransferase Ag85C (Mycobacterium tuberculosis) (UniProt P9WQN9); assay: Inhibition of mycolyltransferase activity of Mycobacterium tuberculosis antigen 85C at 1 to 20 mM by UV-visible absorption spectroscopy; in short: as §3

Diacylglycerol acyltransferase/mycolyltransferase Ag85C (Mycobacterium tuberculosis), sequence (P9WQN9 whole entry): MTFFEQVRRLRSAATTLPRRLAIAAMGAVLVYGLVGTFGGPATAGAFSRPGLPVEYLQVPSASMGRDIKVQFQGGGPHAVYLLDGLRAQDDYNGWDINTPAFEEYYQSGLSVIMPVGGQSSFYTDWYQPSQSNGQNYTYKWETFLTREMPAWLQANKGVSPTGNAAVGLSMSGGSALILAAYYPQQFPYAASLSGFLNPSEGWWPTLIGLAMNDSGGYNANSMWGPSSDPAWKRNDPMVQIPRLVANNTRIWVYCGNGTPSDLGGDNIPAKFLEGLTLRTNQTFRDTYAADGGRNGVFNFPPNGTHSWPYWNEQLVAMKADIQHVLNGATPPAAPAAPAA

## CCCCCCSC[C@H]1O[C@@H](OC)[C@@H](O)[C@@H]1O
[1]
  Activity: inactive
Bacillus subtilis
  MIC: > 1020 µg/mL
Escherichia coli
  MIC: > 1020 µg/mL
[2]
  Activity: Active
[3]
  Activity: inactive
[4]
  MIC: 1020 µg/mL (≈ 3.87 mM)

## NNC(=O)c1ccncc1 [ISONIAZID]
[4]
  MIC: 2 µg/mL (≈ 0.0146 mM)

## CCCCCCSC[C@H]1O[C@H](OC)[C@@H](O)[C@@H]1O
[1]
  Activity: inactive
Bacillus subtilis
  MIC: > 1020 µg/mL
Escherichia coli
  MIC: > 1020 µg/mL
[2]
  Activity: Active
[3]
  Activity: inactive
[4]
  MIC: 1020 µg/mL (≈ 3.87 mM)

## CCCCSC[C@H]1O[C@@H](OC)[C@@H](O)[C@@H]1O
[1]
  Activity: inactive
Bacillus subtilis
  MIC: > 1020 µg/mL
Escherichia coli
  MIC: > 1020 µg/mL
[3]
  Activity: inactive
[5]
  Activity: inactive
[4]
  MIC: > 1020 µg/mL

## CCCCCCCCSC[C@H]1O[C@@H](OC)[C@@H](O)[C@@H]1O
[1]
  zone of inhibition at 20000 µg/mL: 13.5 mm
Bacillus subtilis
  MIC: 512 µg/mL (≈ 1.75 mM)
Escherichia coli
  MIC: > 1020 µg/mL
[2]
  Activity: Active
[3]
  zone of inhibition at 10000 µg/mL: 7.5 mm
[4]
  MIC: 512 µg/mL (≈ 1.75 mM)

## CCCCSC[C@H]1O[C@H](OC)[C@@H](O)[C@@H]1O
[1]
  Activity: inactive
Bacillus subtilis
  MIC: > 1020 µg/mL
Escherichia coli
  MIC: > 1020 µg/mL
[3]
  Activity: inactive
[4]
  MIC: > 1020 µg/mL

## CCCCCCCCSC[C@H]1O[C@H](OC)[C@@H](O)[C@@H]1O
[1]
  zone of inhibition at 20000 µg/mL: 17.5 mm
Bacillus subtilis
  MIC: 128 µg/mL (≈ 0.438 mM)
Escherichia coli
  MIC: > 1020 µg/mL
[2]
  Activity: Active
[3]
  zone of inhibition at 10000 µg/mL: 14.5 mm
[4]
  MIC: 256 µg/mL (≈ 0.875 mM)
